Measured values taken from ChEMBL document CHEMBL1154113, “Synthesis, cannabinoid receptor affinity, molecular modeling studies and in vivo pharmacological evaluation of new substituted 1-aryl-5-(1H-pyrrol-1-yl)-1H-pyrazole-3-carboxamides. 2. Effect of the 3-carboxamide substituent on the affinity and selectivity profile” (Bioorg Med Chem, 2009).
pKi: −log10 of the molar value. Active and inactive are the calls of the source. The rule behind the calls is not given here.

Assays:
[1] = target: Cannabinoid receptor 2 (Homo sapiens, UniProt P34972); test: Displacement of [3H]CP-55940 from human recombinant CB2 receptor expressed in HEK cells; format: cell-based, HEK293
[2] = organism: Homo sapiens; test: Selectivity index, ratio of Ki for human recombinant CB2 receptor to Ki for human recombinant CB1 receptor
[3] = target: Cannabinoid receptor 1 (Homo sapiens, UniProt P21554); test: biochemical; format: cell-based, HEK293
[4] = system: Rattus norvegicus; test: Reduction in cumulative water intake in Wistar rat at 0.1 to 10 mg/kg, ip after 1440 mins; format: functional, organism-based
Procedure, shortened: (§1)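 Adult male Wistar rats, about 400 g, housed singly under an inverted 12:12 h cycle, with free access to chow and water. Groups of n = 6–8 were matched on body weight and intake and given 0, 0.1, 1 or 10 mg/kg ip, suspended in saline with a few drops of Tween 80, 30 min before lights off. Food and water were weighed at 60–360 and 1440 min. Newman–Keuls test against vehicle.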

[5] = system: Rattus norvegicus; test: Reduction in cumulative food intake in Wistar rat at 10 mg/kg, ip measured 60 mins after lights off relative to control; format: functional; conditions: 1 h, route intraperitoneal; procedure, shortened: as §1
[6] = system: Rattus norvegicus; test: Reduction in cumulative water intake in Wistar rat at 0.1 to 10 mg/kg, ip measured 360 mins after lights off; format: functional, organism-based; procedure, shortened: as §1
[7] = system: Rattus norvegicus; test: Reduction in cumulative food intake in Wistar rat at 10 mg/kg, ip measured 360 mins after lights off; format: functional; conditions: 6 h, route intraperitoneal; procedure, shortened: as §1
[8] = system: Rattus norvegicus; test: Reduction in food intake in Wistar rat at 10 mg/kg, ip after 1440 mins; format: functional, organism-based; set-up: dose 10 mg/kg; procedure, shortened: as §1
[9] = system: Rattus norvegicus; test: Reduction in cumulative food intake in Wistar rat at 1 mg/kg, ip measured 360 mins after lights off; format: functional; procedure, shortened: as §1
[10] = system: Rattus norvegicus; test: Reduction in food intake in Wistar rat at 1 mg/kg, ip after 1440 mins; format: functional, organism-based; set-up: dose 1 mg/kg; procedure, shortened: as §1

Sequence of Cannabinoid receptor 1 (P21554 whole entry): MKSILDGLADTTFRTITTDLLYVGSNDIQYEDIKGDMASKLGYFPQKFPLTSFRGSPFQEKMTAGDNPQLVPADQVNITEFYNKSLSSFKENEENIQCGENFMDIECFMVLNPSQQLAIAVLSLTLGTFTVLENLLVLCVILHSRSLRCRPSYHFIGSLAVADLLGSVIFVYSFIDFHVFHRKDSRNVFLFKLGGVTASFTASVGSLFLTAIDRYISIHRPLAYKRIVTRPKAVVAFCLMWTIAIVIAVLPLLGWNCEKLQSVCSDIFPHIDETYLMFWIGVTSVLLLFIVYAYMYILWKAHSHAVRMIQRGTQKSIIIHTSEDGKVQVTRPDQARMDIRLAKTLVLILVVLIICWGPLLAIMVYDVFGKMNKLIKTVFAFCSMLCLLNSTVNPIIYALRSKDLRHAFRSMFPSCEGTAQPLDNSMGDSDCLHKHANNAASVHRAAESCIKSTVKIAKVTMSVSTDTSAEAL
Sequence of Cannabinoid receptor 2 (P34972 whole entry): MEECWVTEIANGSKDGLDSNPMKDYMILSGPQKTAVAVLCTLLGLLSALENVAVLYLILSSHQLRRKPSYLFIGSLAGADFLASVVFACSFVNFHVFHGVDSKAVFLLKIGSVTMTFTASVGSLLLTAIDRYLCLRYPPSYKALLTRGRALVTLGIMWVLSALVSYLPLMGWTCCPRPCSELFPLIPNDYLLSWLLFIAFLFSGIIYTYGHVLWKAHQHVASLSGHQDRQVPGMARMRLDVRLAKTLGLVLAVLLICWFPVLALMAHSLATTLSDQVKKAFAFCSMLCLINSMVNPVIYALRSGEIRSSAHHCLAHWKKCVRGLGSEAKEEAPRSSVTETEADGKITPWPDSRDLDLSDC

Row | SMILES | pKi [1] | Ratio Ki [2] | pKi [3] | further results
1 | Cc1c(C(=O)NCCc2ccc(Cl)cc2Cl)nn(-c2ccc(Cl)cc2Cl)c1-n1cccc1 | < 5.40 | > 18.1 | 6.66 | –
2 | COc1ccc(CCNC(=O)c2nn(-c3ccc(Cl)cc3Cl)c(-n3cccc3)c2C)cc1Cl | 5.54 | 7.84 | 6.43 | –
3 | Cc1c(C(=O)NC(C)c2ccccc2)nn(-c2ccc(Cl)c(Cl)c2)c1-n1c(C)ccc1C (stereo not drawn) | 8.24 | 0.071 | 7.10 | –
4 | Cc1c(C(=O)NCc2ccc(Cl)cc2)nn(-c2ccc(Cl)c(Cl)c2)c1-n1c(C)ccc1C | 6.10 | 7.9 | 7.00 | –
5 | Cc1c(C(=O)NC2CCCCCC2)nn(-c2ccc(Cl)cc2Cl)c1-n1cccc1 | 7.70 | 1 | 7.70 | –
6 | Cc1c(C(=O)NCCc2ccc(Cl)c(Cl)c2)nn(-c2ccc(F)cc2F)c1-n1cccc1 | 5.89 | 4.16 | 6.51 | –
7 | Cc1c(C(=O)N[C@@H](C)C2CCCCC2)nn(-c2ccc(Cl)c(Cl)c2)c1-n1cccc1 | 8.62 | 0.71 | 8.47 | –
8 | COc1ccc(CCNC(=O)c2nn(-c3ccc(F)cc3F)c(-n3cccc3)c2C)cc1Cl | 5.71 | 2.05 | 6.02 | –
9 | Cc1c(C(=O)NCCc2ccc(Cl)cc2)nn(-c2ccc(Cl)c(Cl)c2)c1-n1cccc1 | 5.92 | 5 | 6.62 | –
10 | Cc1c(C(=O)Nc2ccc(Cl)cc2)nn(-c2ccc(F)cc2F)c1-n1cccc1 | < 5.40 | 3.76 | 5.68 | –
11 | Cc1c(C(=O)NC2CCCCCC2)nn(-c2ccc(Cl)c(Cl)c2)c1-n1cccc1 | 8.89 | 0.23 | 8.25 | –
12 | Cc1c(C(=O)Nc2ccc(Cl)cc2)nn(-c2ccc(Cl)c(Cl)c2)c1-n1cccc1 | 6.10 | 0.61 | 5.89 | –
13 | Cc1c(C(=O)NC2CCCC2)nn(-c2ccc(Cl)cc2Cl)c1-n1c(C)ccc1C | 6.51 | 2.07 | 6.82 | –
14 | COc1ccc(CCNC(=O)c2nn(-c3ccc(F)cc3F)c(-n3c(C)ccc3C)c2C)cc1Cl | < 5.40 | > 39.8 | 7.00 | –
15 | Cc1c(C(=O)NC(c2ccccc2)c2ccc(Cl)cc2)nn(-c2ccc(Cl)c(Cl)c2)c1-n1c(C)ccc1C (stereo not drawn) | < 5.40 | – | < 5.55 | –
16 | Cc1c(C(=O)NCc2ccc(Cl)cc2)nn(-c2ccc(Cl)cc2Cl)c1-n1c(C)ccc1C | < 5.40 | > 43.8 | 7.05 | –
17 | Cc1c(C(=O)NCc2ccc(Cl)cc2)nn(-c2ccc(F)cc2F)c1-n1c(C)ccc1C | < 5.40 | > 70.4 | 7.25 | –
18 | Cc1c(C(=O)NC2CCCC2)nn(-c2ccc(Cl)cc2Cl)c1-n1cccc1 | 6.77 | 2.02 | 7.08 | –
19 | COc1cc(CNC(=O)c2nn(-c3ccc(F)cc3F)c(-n3cccc3)c2C)c(Br)c(OC)c1OC | 6.13 | 2.14 | 6.46 | –
20 | Cc1c(C(=O)NC23CC4CC(CC(C4)C2)C3)nn(-c2ccc(Cl)c(Cl)c2)c1-n1c(C)ccc1C | 7.92 | 2.14 | 8.25 | –
21 | Cc1c(C(=O)NC2CCCC2)nn(-c2ccc(F)cc2F)c1-n1c(C)ccc1C | 6.05 | 1.07 | 6.08 | –
22 | Cc1c(C(=O)N[C@H](C)C2CCCCC2)nn(-c2ccc(Cl)c(Cl)c2)c1-n1cccc1 | 8.80 | 0.11 | 7.85 | –
23 | COc1cc(CNC(=O)c2nn(-c3ccc(F)cc3F)c(-n3c(C)ccc3C)c2C)c(Br)c(OC)c1OC | 6.43 | 2.26 | 6.78 | –
24 | Cc1c(C(=O)NCCc2ccc(Cl)cc2)nn(-c2ccc(F)cc2F)c1-n1c(C)ccc1C | < 5.40 | > 78.8 | 7.30 | Activity [4]: inactive; inhibition in vivo at 10 mg/kg [5]: 40%; Activity [6]: inactive; inhibition in vivo at 10 mg/kg [7]: 25%; Activity [8]: Active; Activity [9]: Active
25 | Cc1c(C(=O)NC2CCCC2)nn(-c2ccc(F)cc2F)c1-n1cccc1 | 5.96 | 0.46 | 5.62 | –
26 | Cc1c(C(=O)NCCc2ccc(Cl)cc2Cl)nn(-c2ccc(Cl)cc2Cl)c1-n1c(C)ccc1C | < 5.40 | > 25.2 | 6.81 | –
27 | Cc1c(C(=O)NC2CCCCC2)nn(-c2ccc(Cl)c(Cl)c2)c1-n1cccc1 | – | 0.3 | – | –

Row | SMILES | pKi [1] | Ratio Ki [2] | pKi [3] | further results
28 | Cc1c(C(=O)Nc2ccc(Cl)cc2)nn(-c2ccc(Cl)cc2Cl)c1-n1c(C)ccc1C | < 5.40 | > 41 | 7.02 | –
29 | Cc1c(C(=O)NCCc2ccc(Cl)cc2)nn(-c2ccc(Cl)cc2Cl)c1-n1cccc1 | < 5.40 | > 56.2 | 7.15 | –
30 | Cc1c(C(=O)NCCc2ccc(Cl)cc2)nn(-c2ccc(F)cc2F)c1-n1cccc1 | < 5.40 | > 49.2 | 7.10 | –
31 | Cc1c(C(=O)NC2CCCC2)nn(-c2ccc(Cl)c(Cl)c2)c1-n1cccc1 | 7.92 | 0.24 | 7.30 | –
32 | Cc1c(C(=O)Nc2ccc(Cl)cc2)nn(-c2ccc(F)cc2F)c1-n1c(C)ccc1C | < 5.40 | > 7.04 | 6.25 | –
33 | Cc1c(C(=O)NC2CCCCCC2)nn(-c2ccc(Cl)cc2Cl)c1-n1c(C)ccc1C | 7.10 | 1.43 | 7.25 | –
34 | Cc1c(C(=O)NCc2ccc(Cl)cc2)nn(-c2ccc(Cl)cc2Cl)c1-n1cccc1 | 6.03 | 6.71 | 6.85 | –
35 | Cc1c(C(=O)NCCc2ccc(Cl)c(Cl)c2)nn(-c2ccc(F)cc2F)c1-n1c(C)ccc1C | < 5.40 | > 73 | 7.27 | –
36 | Cc1c(C(=O)NCCc2ccc(Cl)c(Cl)c2)nn(-c2ccc(Cl)cc2Cl)c1-n1c(C)ccc1C | < 5.40 | > 33.4 | 6.93 | –
37 | Cc1c(C(=O)NCCc2ccc(Cl)cc2)nn(-c2ccc(Cl)c(Cl)c2)c1-n1c(C)ccc1C | < 5.40 | > 10.1 | 6.41 | –
38 | Cc1c(C(=O)Nc2ccc(Cl)cc2)nn(-c2ccc(Cl)c(Cl)c2)c1-n1c(C)ccc1C | < 5.40 | – | < 5.55 | –
39 | Cc1c(C(=O)NCCc2ccc(Cl)cc2Cl)nn(-c2ccc(F)cc2F)c1-n1cccc1 | 6.18 | 1.75 | 6.42 | –
40 | Cc1c(C(=O)NC2CCCCCC2)nn(-c2ccc(F)cc2F)c1-n1c(C)ccc1C | 6.96 | 1.96 | 7.25 | –
41 | Cc1c(C(=O)NCCc2ccc(Cl)cc2Cl)nn(-c2ccc(F)cc2F)c1-n1c(C)ccc1C | 6.14 | 17.6 | 7.39 | –
42 | Cc1c(C(=O)NCc2ccc(Cl)c(Cl)c2)nn(-c2ccc(Cl)cc2Cl)c1-n1c(C)ccc1C | – | 141 | – | Activity [4]: inactive; Activity [6]: inactive; Activity [10]: Active; inhibition in vivo at 10 mg/kg [7]: 25%; Activity [8]: Active; inhibition in vivo at 1 mg/kg ([9]; 6 h, route intraperitoneal): 15%
43 | Cc1c(C(=O)Nc2ccc(Cl)cc2)nn(-c2ccc(Cl)cc2Cl)c1-n1cccc1 | 7.10 | 0.67 | 6.92 | –
44 | Cc1c(C(=O)NCc2ccc(Cl)cc2)nn(-c2ccc(Cl)c(Cl)c2)c1-n1cccc1 | 7.00 | 1.43 | 7.15 | –
45 | Cc1c(C(=O)NCc2ccc(Cl)cc2)nn(-c2ccc(F)cc2F)c1-n1cccc1 | 5.47 | 10 | 6.47 | –
46 | Cc1c(C(=O)NC2CCCCCC2)nn(-c2ccc(F)cc2F)c1-n1cccc1 | 6.70 | 0.36 | 6.25 | –
47 | Cc1c(C(=O)NCCc2ccc(Cl)c(Cl)c2)nn(-c2ccc(Cl)cc2Cl)c1-n1cccc1 | < 5.40 | > 25.1 | 6.80 | –
48 | Cc1c(C(=O)NC2CCCCCC2)nn(-c2ccc(Cl)c(Cl)c2)c1-n1c(C)ccc1C | 8.38 | 0.35 | 7.92 | –
49 | Cc1c(C(=O)NCCc2ccc(Cl)cc2)nn(-c2ccc(Cl)cc2Cl)c1-n1c(C)ccc1C | < 5.40 | > 131 | 7.52 | –
50 | Cc1c(C(=O)NC2CCCC2)nn(-c2ccc(Cl)c(Cl)c2)c1-n1c(C)ccc1C | 7.92 | 0.33 | 7.44 | –
51 | COc1cc(CNC(=O)c2nn(-c3ccc(Cl)cc3Cl)c(-n3c(C)ccc3C)c2C)c(Br)c(OC)c1OC | 6.26 | 3.84 | 6.84 | –
52 | COc1cc(CNC(=O)c2nn(-c3ccc(Cl)cc3Cl)c(-n3cccc3)c2C)c(Br)c(OC)c1OC | 6.22 | 2.68 | 6.64 | –
53 | Cc1c(C(=O)NC23CC4CC(CC(C4)C2)C3)nn(-c2ccc(Cl)c(Cl)c2)c1-n1cccc1 | 7.70 | 0.65 | 7.51 | –
54 | COc1ccc(CCNC(=O)c2nn(-c3ccc(Cl)cc3Cl)c(-n3c(C)ccc3C)c2C)cc1Cl | 5.46 | 31.1 | 6.95 | –
